In ChEMBL document CHEMBL3351959, “Antinociceptive and antidepressant-like action of endomorphin-2 analogs with proline surrogates in position 2” (Bioorg Med Chem, 2014):
Active and inactive are the calls of the source.

How the values were obtained:
Mus musculus [1] = assay: Antinociceptive activity in mouse assessed as inhibition of EM-2-induced jumping at 1 ug, icv by hot-plate test; format: functional, organism-based
[2] = Half life in rat brain homogenate by RP-HPLC analysis; format: ADME, tissue-based
Summary of the method: (§1)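 Peptides are incubated at 37 °C with rat brain homogenate as the protease source. Samples taken at 0, 7.5, 15, 22.5, 30 and 60 min are analysed by RP-HPLC to derive the degradation rate constant k and the half-life. Three independent experiments in duplicate; mean ± SEM.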

Mus musculus [3] = assay: Toxicity in mouse assessed as increase in immobility time at >3 ug, icv by forced swim test; format: organism-based; conditions: in vivo, icv_or_intrathecal
Mus musculus [4] = assay: Antidepressant activity in mouse assessed as reduction in immobility time at 3 ug, icv measured 10 mins post-dose by tail suspension test; format: functional, organism-based
Summary of the method: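 Tail suspension: mice held 20 min beforehand in small individual cages. Ten minutes after an icv injection of vehicle or peptide (3 µg/animal), each mouse is suspended by the tail with adhesive tape and immobility is recorded. 10 mice per group.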

Mus musculus [5] = assay: Antidepressant activity in mouse assessed as reduction in immobility time at 3 ug, icv measured 10 mins post-dose by forced swim test; format: functional, organism-based
Summary of the method: (§2)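 Mice given a vehicle or peptide icv, then 20 min before testing kept in small individual cages at 22 ± 1 °C. The test begins 10 min after injection: groups of four swim for 6 min in Plexiglas cylinders (14 cm internal diameter) holding water at 22 ± 1 °C to 12 cm depth. Total immobility is scored by an automated system. Dose range 0.3–10 µg/animal; 10 mice per group.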

Mu-type opioid receptor = Mu-type opioid receptor (Rattus norvegicus, UniProt P33535); assay: Displacement of [3H]DAMGO from MOR in rat brain membranes; format: cell membranes, Membrane
Sequence of Mu-type opioid receptor (P33535 whole entry): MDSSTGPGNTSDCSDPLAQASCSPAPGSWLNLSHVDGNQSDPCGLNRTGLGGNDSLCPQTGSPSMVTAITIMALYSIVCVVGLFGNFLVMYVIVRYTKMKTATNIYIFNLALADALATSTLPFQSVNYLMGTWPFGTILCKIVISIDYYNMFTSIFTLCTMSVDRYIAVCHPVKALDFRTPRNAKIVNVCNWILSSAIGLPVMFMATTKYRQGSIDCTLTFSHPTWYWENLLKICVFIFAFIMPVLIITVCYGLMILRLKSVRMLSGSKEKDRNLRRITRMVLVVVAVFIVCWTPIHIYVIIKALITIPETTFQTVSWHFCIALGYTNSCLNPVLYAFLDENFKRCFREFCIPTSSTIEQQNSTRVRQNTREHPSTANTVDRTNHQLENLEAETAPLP
Summary of the method: (§3)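 Competitive binding on rat brain membranes: displacement of [³H]DAMGO (MOR) or [³H][Ile5,6]deltorphin-2 (DOR), reported as IC50. Three independent experiments, each run in duplicate, given as mean ± SEM. The DOR/MOR ratio is calculated from these IC50 values.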

[6] = target: Kappa-type opioid receptor (Cavia porcellus, UniProt P41144); assay: Displacement of [3H]nor-BNI from KOR in guinea pig brain membranes; format: cell membranes, Membrane
Sequence of Kappa-type opioid receptor (P41144 whole entry): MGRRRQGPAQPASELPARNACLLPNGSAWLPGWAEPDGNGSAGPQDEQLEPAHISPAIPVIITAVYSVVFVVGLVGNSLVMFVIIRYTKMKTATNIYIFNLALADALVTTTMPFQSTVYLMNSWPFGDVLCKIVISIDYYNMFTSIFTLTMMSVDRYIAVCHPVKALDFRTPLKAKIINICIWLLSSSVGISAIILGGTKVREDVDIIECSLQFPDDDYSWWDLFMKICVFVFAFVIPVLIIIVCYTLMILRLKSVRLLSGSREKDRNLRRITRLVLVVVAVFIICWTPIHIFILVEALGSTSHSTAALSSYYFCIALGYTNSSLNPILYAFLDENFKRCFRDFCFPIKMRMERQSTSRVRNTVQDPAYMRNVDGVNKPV

Rattus norvegicus [7] = organism: Rattus norvegicus; assay: Selectivity ratio of IC50 for KOR in guinea pig brain membranes to IC50 for MOR in rat brain membranes; format: cell membranes
Summary of the method: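 Ratio of the KOR IC50, from displacement of [³H]nor-BNI in guinea pig brain membranes, to the MOR IC50, from displacement of [³H]DAMGO in rat brain membranes. Three independent experiments in duplicate.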

Rattus norvegicus [8] = organism: Rattus norvegicus; assay: Selectivity ratio of IC50 for DOR in rat brain membranes to IC50 for MOR in rat brain membranes; format: cell membranes; summary of the method: as §3
Mus musculus [9] = assay: Toxicity in mouse assessed as mortality at >3 ug, icv; format: organism-based; conditions: in vivo, icv_or_intrathecal
Mus musculus [10] = assay: Antinociceptive activity in mouse assessed as inhibition of EM-2-induced jumping at 3 ug, icv by hot-plate test; format: functional, organism-based
Summary of the method: (§4)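 Hot-plate test in mice. Peptides are dissolved in DMSO, diluted with saline and given icv into the left ventricle (0.1–10 µg/animal). The read-out is latency to jumping, expressed as %MPE = (test − control latency)/(cut-off − control latency) × 100, with a 240 s cut-off. 10 mice per group.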

Brain = assay: Stability in rat brain homogenate assessed as degradation rate constant measured up to 60 mins by RP-HPLC analysis; format: ADME, tissue-based; conditions: 1 h; summary of the method: as §1
[11] = target: Delta-type opioid receptor (Rattus norvegicus, UniProt P33533); assay: Displacement of [3H](Ile5,6)deltorphin-2 from DOR in rat brain membranes; format: cell membranes, Membrane; summary of the method: as §3
Sequence of Delta-type opioid receptor (P33533 whole entry): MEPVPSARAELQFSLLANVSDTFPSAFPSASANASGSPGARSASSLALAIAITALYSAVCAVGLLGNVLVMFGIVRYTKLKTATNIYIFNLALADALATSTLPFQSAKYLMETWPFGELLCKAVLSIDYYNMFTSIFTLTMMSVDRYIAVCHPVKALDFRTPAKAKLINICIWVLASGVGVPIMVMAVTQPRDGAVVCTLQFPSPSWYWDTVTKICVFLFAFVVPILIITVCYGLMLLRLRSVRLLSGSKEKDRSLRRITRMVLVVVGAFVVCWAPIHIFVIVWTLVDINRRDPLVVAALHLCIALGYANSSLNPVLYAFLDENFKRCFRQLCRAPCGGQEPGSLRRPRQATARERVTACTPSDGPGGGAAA

Mus musculus [12] = assay: Antidepressant activity in mouse assessed as reduction in immobility time at 3 to 10 ug, icv measured 10 mins post-dose by forced swim test; format: functional, organism-based; summary of the method: as §2
Mus musculus [13] = assay: Antinociceptive activity in mouse assessed as inhibition of EM-2-induced jumping at 3 ug, icv co-administered with naltrindole by hot-plate test; format: functional, organism-based
Summary of the method: (§5)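 Hot-plate jumping latency in mice given the peptide at 3 µg/animal icv together with β-FNA (1 µg/animal), naltrindole (1 µg/animal) or nor-BNI (5 µg/animal, per the figure legend). Result is expressed as %MPE with a 240 s cut-off; 10 mice per group; one-way ANOVA with Student–Newman–Keuls.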

Mus musculus [14] = assay: Antidepressant activity in mouse assessed as reduction in immobility time at 3 ug, icv co-administered with nor-binaltorphimine measured 10 mins post-dose by forced swim test; format: functional, organism-based
Summary of the method: (§6)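 Forced swim test in mice with the peptide at 3 µg/animal icv, co-injected with β-FNA (1 µg/animal), naltrindole (1 µg/animal) or nor-BNI (5 µg/animal). Swim starts 10 min after injection; 6-min session in water at 22 ± 1 °C; automated scoring of total immobility; 10 mice per group.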

Mus musculus [15] = assay: Antinociceptive activity in mouse assessed as inhibition of EM-2-induced jumping at 3 ug, icv co-administered with nor-binaltorphimine by hot-plate test; format: functional, organism-based; summary of the method: as §5
Mus musculus [16] = assay: Antidepressant activity in mouse assessed as reduction in immobility time at 3 ug, icv co-administered with naltrindole measured 10 mins post-dose by forced swim test; format: functional, organism-based; summary of the method: as §6
Mus musculus [17] = assay: Antidepressant-like activity in mouse assessed as horizontal locomotor activity at 3 ug, icv measured […] post-dose by locomotor activity assay; format: organism-based; conditions: in vivo, icv_or_intrathecal, 20 min
Mus musculus [18] = assay: Antinociceptive activity in mouse assessed as inhibition of EM-2-induced jumping at 3 ug, icv co-administered with beta-funaltrexamine by hot-plate test; format: functional, organism-based; summary of the method: as §5
Mus musculus [19] = assay: Antinociceptive activity in icv dosed mouse assessed as inhibition of EM-2-induced jumping by hot-plate test; format: functional, organism-based; summary of the method: as §4
Mus musculus [20] = assay: Antidepressant activity in mouse assessed as reduction in immobility time at 3 ug, icv co-administered with beta-funaltrexamine measured 10 mins post-dose by forced swim test; format: functional, organism-based; summary of the method: as §6
Mus musculus [21] = assay: Antidepressant activity in icv dosed mouse assessed as reduction in immobility time measured 10 mins post-dose by forced swim test; format: functional, organism-based; summary of the method: as §2

SMILES | inhibition (Mus musculus [1]) | half-life [2] | Activity (Mus musculus [4]) | IC50 (Mu-type opioid receptor) | IC50 [6] | Ratio IC50 (Rattus norvegicus [7]) | Ratio IC50 (Rattus norvegicus [8]) | K (Brain) | IC50 [11] | other results
Oc1ccc2c3c1O[C@H]1c4[nH]c5c(c4C[C@@]4(O)[C@@H](C2)N(CC2CC2)CC[C@]314)C[C@@]1(O)[C@H]2Cc3ccc(O)c4c3[C@@]1(CCN2CC1CC1)[C@H]5O4 | inactive | – | – | – | – | – | – | – | – | –
NC(=O)[C@H](Cc1ccccc1)NC(=O)[C@H](Cc1ccccc1)NC(=O)[C@@H]1CN(C(=O)[C@@H](N)Cc2ccc(O)cc2)C[C@H]1c1ccccc1 (mixture of isomers) | – | 38.3 min | inactive | 2.91 nM | > 1000 nM | > 1000 | > 1000 | 0.018 min⁻¹ | > 1000 nM | Activity (Mus musculus [3]): Toxic; Activity (Mus musculus [5]): inactive; Activity (Mus musculus [9]): Toxic; inhibition (Mus musculus [10]): inactive
Oc1ccc2c3c1O[C@H]1c4[nH]c5ccccc5c4C[C@@]4(O)[C@@H](C2)N(CC2CC2)CC[C@]314 | inactive | – | – | – | – | – | – | – | – | –
COC(=O)/C=C/C(=O)N[C@@H]1CC[C@@]2(O)[C@H]3Cc4ccc(O)c5c4[C@@]2(CCN3CC2CC2)[C@H]1O5 | inactive | – | – | – | – | – | – | – | – | –
NC(=O)[C@H](Cc1ccccc1)NC(=O)[C@H](Cc1ccccc1)NC(=O)[C@@H]1CCCN1C(=O)[C@@H](N)Cc1ccc(O)cc1 [ENDOMORPHIN 2] | – | 6 min | – | – | – | – | – | – | – | –
NC(=O)[C@H](Cc1ccccc1)NC(=O)[C@H](Cc1ccccc1)NC(=O)[C@H]1CN(C(=O)[C@@H](N)Cc2ccc(O)cc2)C[C@@H]1c1ccccc1 (mixture of isomers) | – | 32.5 min | Active | 0.85 nM | 27.1 nM | 31.9 | 10.7 | 0.0212 min⁻¹ | 9.06 nM | Activity (Mus musculus [12]): Active; inhibition (Mus musculus [13]): Active; Activity (Mus musculus [14]): inactive; inhibition (Mus musculus [15]): Active; Activity (Mus musculus [16]): inactive; Activity (Mus musculus [17]): Non-toxic; inhibition (Mus musculus [18]): inactive; inhibition (Mus musculus [19]): Dose-dependent effect; Activity (Mus musculus [20]): Active; Activity (Mus musculus [21]): Dose-dependent effect
